From PubChem BioAssay
Hits are enriched below; roughly 2.1% of the tested compounds scored in any of these assays.
TRPN1 ag – zebrafish TRPN1 channel agonists, primary screen, cell-based, HEK293, calcium fluorescence. transient receptor potential cation channel N1 (TRPN1/NompC), Danio rerio. HEK293 zebrafish TRPN1-YFP, Fluo-8 calcium fluorescence; 100% = response to 87 µM carbachol. activation, % at 3 µM. actives 0.18% (n = 220,000);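 active = activation above its plate's cutoff, the mean activation of test wells on that plate plus 3 SD, cut at about 19% in these data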
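Material – zebrafish TRPN1-YFP in HEK293 cells · Doses – 3 µM single point · Schedule – dye 1 h 37 °C plus 30 min RT · Signal – Fluo-8 calcium fluorescence, excitation 470-495 nm, emission 515-575 nm · Read-out – % activation versus carbachol response · Control set – carbachol high, DMSO low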
CRFR2-BP ag – agonists of CRF-BP/CRF-R2 complex, primary screen, cell-based, HEK293, calcium dye fluorescence, uHTS. CRF-binding protein / CRF receptor 2 complex (human). calcium dye fluorescence (FLIPR); percent of saturating CRF peptide response. activation, % at 13.2 µM. actives 0.46% (n = 350,000). AID 588473, 2011;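 active = activation of at least 50%, plus an integration ratio under a set limit after plate pattern correction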
IMP-1 inhibitor – IMP-1 metallo-beta-lactamase inhibitors, primary screen, biochemical, epi-absorbance readout, Pseudomonas aeruginosa enzyme. metallo-beta-lactamase IMP-1 (Pseudomonas aeruginosa). purified IMP-1, nitrocefin hydrolysis, epi-absorbance fluorescence. inhibition, % at 5.6 µM. actives 0.45% (n = 290,000). AID 1556, 2009;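 active = inhibition above the mean plus 3 SD of all compounds in the same screening run, cut at about 4.5% in these data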
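System: purified recombinant IMP-1 beta-lactamase. Medium: Zinc- and detergent-supplemented HEPES buffer, pH 7.1. Compound: one 5.6 µM dose […]. Schedule: 15 min preincubation plus 25 min reaction at 25 °C. Technique: Epi-absorbance fluorescence, 480 nm excitation, 530 nm emission.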
TRPML3 agonist – human TRPML3 channel agonists, primary screen, cell-based, HEK293 TRPML3-YFP, Fluo-8 calcium fluorescence, 3 µM; 100% = the carbachol control signal; activation, % at 3 µM; actives 0.29% (n = 220,000); AID 1448, 2008;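 active = activation above its plate's cutoff, the mean activation of the plate's test wells plus 3 SD, cut at about 12% in these data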
Target sequence (Q8TDD5 whole entry, looked up): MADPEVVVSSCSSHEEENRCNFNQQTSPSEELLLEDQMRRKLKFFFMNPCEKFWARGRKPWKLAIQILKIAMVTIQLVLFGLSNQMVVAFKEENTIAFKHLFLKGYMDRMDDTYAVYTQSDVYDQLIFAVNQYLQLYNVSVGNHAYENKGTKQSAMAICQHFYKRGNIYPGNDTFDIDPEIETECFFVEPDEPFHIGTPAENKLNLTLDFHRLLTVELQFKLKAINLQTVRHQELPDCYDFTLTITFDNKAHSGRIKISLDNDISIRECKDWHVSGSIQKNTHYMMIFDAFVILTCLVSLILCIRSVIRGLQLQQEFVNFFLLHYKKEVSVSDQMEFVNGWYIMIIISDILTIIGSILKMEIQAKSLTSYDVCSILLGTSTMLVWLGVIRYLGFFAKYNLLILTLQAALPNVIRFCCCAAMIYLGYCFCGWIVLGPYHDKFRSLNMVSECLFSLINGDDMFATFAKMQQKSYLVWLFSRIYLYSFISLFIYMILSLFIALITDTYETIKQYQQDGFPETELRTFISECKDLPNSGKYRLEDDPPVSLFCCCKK
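system = HEK293 cells stably carrying human TRPML3-YFP | doses = one concentration, 3 µM nominal, 0.3% DMSO | timing = dye loading 1 h 37 °C then 30 min ambient, 125 s read | detection = Fluo-8 calcium dye fluorescence, ex 470-495, em 515-575 nm | benchmarks = high control carbachol 87 µM, low control DMSO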
CRFBP-R2 block – antagonists of CRF-BP/CRF-R2 complex, primary screen, cell-based, HEK293, calcium dye fluorescence, uHTS; inhibition, % at 11.8 µM; AID 588475, 2011; CRF-induced calcium fluorescence; actives 0.59% (n = 350,000);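 active = inhibition of the ligand-induced calcium signal above about 50% at the single tested concentration, limit read from the data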
VIM-2 inh – VIM-2 metallo-beta-lactamase inhibitors, primary screen, biochemical, epi-absorbance readout, Pseudomonas aeruginosa enzyme; purified VIM-2, nitrocefin hydrolysis, epi-absorbance fluorescence; inhibition, % at 5.6 µM; AID 1527, 2009; actives 0.89% (n = 290,000);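 active = inhibition above the mean of all tested compounds plus 3 SD, cutoff set per screening run, cut at about 7.5% in these data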;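 note: red hydrolysis product quenches plate fluorescence so inhibitors raise well fluorescence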
Numbers stand for hits; . = inactive; / = not tested or not shown.

SMILES	TRPN1 ag	CRFR2-BP ag	IMP-1 inhibitor	TRPML3 agonist	CRFBP-R2 block	VIM-2 inh
O=C(Nc1cc(C(F)(F)F)ccc1N1CCOCC1)C1Cc2ccccc2CN1C(=O)c1ccco1 (stereo not drawn)	.	.	5.6	.	.	.
O=c1c2ccccc2c(-c2ccc(O)cc2)nn1-c1cccc(C(F)(F)F)c1	.	.	.	.	57	.
CNC(=O)C1CCN(S(=O)(=O)c2c(C)noc2/C=C/c2ccc(OC)cc2)CC1	/	54	.	/	.	.
CCOC(=O)c1c(NC(=O)C(C)Sc2cccc[n+]2[O-])sc2c1CCN(Cc1ccccc1)C2 (stereo not drawn)	.	51	.	.	.	.
O=C(CN(C(=O)c1csnn1)c1ccccc1Cl)NC1CCCC1	/	.	.	/	.	.
O=C(NCc1ccccc1)NC(=O)c1ccncc1	.	.	.	.	.	.
COc1ccc(C2=C(c3ccc([N+](=O)[O-])cc3)C(=O)OC2)cc1	.	.	.	.	.	.
O=C(Nc1nccs1)C1CCCN(S(=O)(=O)c2cccnc2)C1 (stereo not drawn)	.	.	4.8	.	.	.
COC(=O)c1c(C(=O)OC)c2cc(C)ccn2c1Cl	.	.	.	.	.	8.1
COc1ccc(C)cc1S(=O)(=O)NC(C)c1cnn(-c2ccccn2)c1C (stereo not drawn)	/	.	.	/	.	.
CCOC(=O)Cc1csc(N/N=C\c2ccccc2OC)n1	/	.	.	/	.	.
CCOC(=O)C1=C(C)N=c2s/c(=C/c3cccc([N+](=O)[O-])c3O)c(=O)n2C1c1ccccc1 (stereo not drawn)	/	.	.	/	.	8.1
CC(=O)c1ccc(NC(=O)C(C)OC(=O)c2ccc(Br)o2)cc1 (stereo not drawn)	/	.	/	/	54	/
CNC(=O)c1cc(NC(=O)N(CCC#N)CCN(C(=O)NC(Cc2ccccc2)C(=O)NC(CC(C)C)C(=O)NC)c2ccccc2)ccc1OC (stereo not drawn)	/	.	/	/	.	/
Clc1ccc(-n2cc(COCc3ccccc3)nn2)cc1	.	.	.	.	63	.
Oc1[nH]c2ccccc2c1N=Nc1c(F)c(F)c(Cl)c(F)c1F	/	.	.	/	.	.
Cn1c(/C=C/c2cccc([N+](=O)[O-])c2)c([N+](=O)[O-])c(=O)n(C)c1=O	/	.	.	/	.	.
Cc1nc(C)c(Cc2ccccc2Cl)c(=O)[nH]1	.	.	.	.	.	.
CN1C[C@H]2CON(C)[C@H]2C[C@H]1c1cccc(N2CCOCC2)c1	/	.	/	/	.	/
CC(=O)c1c(C)oc2ccc(NS(=O)(=O)c3ccc(C)cc3)cc12	/	.	.	/	.	.
CCN(CC)C(=O)C1=C(C)N(CCCN2CCCC2=O)C(=O)C(CC(=O)NC2CCCCC2)C1 (stereo not drawn)	/	.	/	/	.	/
COc1ccccc1C1SCCN1S(=O)(=O)c1ccccc1 (stereo not drawn)	/	.	/	/	107.7	/
Nc1nnnn1/N=C/c1cc(Br)ccc1O	/	.	/	/	.	/
CC1(O)c2ccccc2C(=O)N1CCc1ccccc1F (stereo not drawn)	.	.	.	.	59	.
COC(=O)COc1ccc(-c2nn(C)c(=O)c3ccccc23)cc1	.	.	.	.	.	.
O=C1CSC(c2ccc([N+](=O)[O-])cc2)N1c1ccccc1 (stereo not drawn)	/	.	.	/	.	.
CCN(CC(=O)Nc1c(F)cccc1F)C(=O)c1cc(-c2cccs2)nn1-c1ccccc1	/	.	/	/	.	/
CCOC(=O)c1sc(=NC(=O)c2ccc(Cl)s2)n(C)c1C	.	.	.	.	114	.
Cc1cc(C)nc(-n2nc(C)cc2NC(=O)CNCc2ccccc2)n1	.	.	.	.	.	.
Cc1ccc(-c2nnc(N3CCOCC3)c3ccccc23)cc1S(N)(=O)=O	/	.	/	/	.	/
